# Data published in publication PMC3152441 (Chemistry & biology, 2011).
# Key:
# Bcl-XL and Bid = assay: Ni/NTA pull-down of purified His6-tagged control proteins; details: purified protein, 20 μM compound
# Procedure, shortened: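 Purified His6-Bcl-XL or His6-Bid (≈0.4 ug) was pre-incubated 60 min with 20 μM test compound, with DMSO as control. Ni-NTA agarose beads were added and incubated overnight at 4°C. Pulled-down protein was immunoblotted with anti-His antibody. Bands were quantified relative to the DMSO control.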
# NOD2 = NOD2 (Homo sapiens, UniProt Q9HC29); assay: Subcellular fractionation of MCF-7 cells stably expressing epitope-tagged NOD2; format: cell-based; details: MCF-7 cells expressing NOD2
# NOD1 signaling = assay: Gene transfection experiments in HEK 293T-NF-κB-luciferase cells; format: cell-based
# Procedure, shortened: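 HEK293T NF-κB-luciferase cells were transfected with NOD1, RIP2, XIAP or GFP plasmids in various combinations. After 24 h, cells were cultured ± 3.5 μg/ml γ-tri-DAP, ± 10 μM test compound, or both, for 24 h. Luciferase was normalised to GFP-transfected cells (100%). Mean ± SD, n=4.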
# [1] = Cell viability under diverse cell treatments; format: cell-based
# RIG-I/MDA-5, IRF3 = assay: HEK293T ISRE-driven luciferase reporter, other interferon response stimuli; format: cell-based; details: 5 μM compound; poly(I:C), poly(dA:dT), Sendai virus
# Procedure, shortened: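 HEK293T cells stably expressing an ISRE-driven luciferase reporter were cultured ± 5 μM test compound with 1 μg/ml poly(I:C) (LyoVec lipid transfection), 1 μg/ml poly(dA:dT) (LyoVec) or Sendai virus. Luciferase was measured after 24 h. Mean ± SD, n=4.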
# TLR1, 2, 4, 5, 6 and 8 = assay: THP.1 macrophage NF-κB/AP-1-inducible SEAP reporter, TLR agonists; format: cell-based, Human; details: 5 μM compound, 24 h, PMA-differentiated THP.1
# Procedure, shortened: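 PMA-differentiated THP.1 cells carrying NF-κB-driven SEAP were cultured ± 5 μM test compound with TLR inducers: 0.5 μg/ml Pam3CSK4, heat-killed Listeria monocytogenes (HKLM), 1 μg/ml FSL-1, 0.5 μg/ml LPS, 0.5 μg/ml flagellin or 1 μg/ml ssRNA40. Supernatant SEAP was measured after 24 h, as % of inducer alone. Mean ± SEM, n=2.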
# [2] = system: non-canonical NF-κB activation induced by BAFF; assay: 697 pre-B leukemia cells NF-κB-luciferase reporter, BAFF; format: cell-based; details: 697 cells, 10 μM compound, 100 ng/ml BAFF, 24h
# Procedure, shortened: (§1)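 697 cells stably carrying an NF-κB-luciferase reporter were cultured with or without 10 μM test compound plus inducer: 100 ng/ml BAFF or 5 μM ODN2006 as TLR9 ligand. Luciferase activity was read 24 h later. Mean ± SD, n=3.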
# IκBα = assay: γ-tri-DAP-induced expression of NF-κB target gene IκBα; format: cell-based
# [3] = system: NF-κB, MAPK and Akt signalings; assay: γ-tri-DAP-dependent signaling; format: cell-based
# TLR9 = biological target: T1, TLR9 (Homo sapiens, UniProt Q9NR96); assay: 697 pre-B leukemia cells NF-κB-luciferase reporter, CpG DNA; format: cell-based; details: 697 cells, 10 μM compound, 5 μM ODN2006, 24h
# T1 sequence (Q9NR96 26-1032): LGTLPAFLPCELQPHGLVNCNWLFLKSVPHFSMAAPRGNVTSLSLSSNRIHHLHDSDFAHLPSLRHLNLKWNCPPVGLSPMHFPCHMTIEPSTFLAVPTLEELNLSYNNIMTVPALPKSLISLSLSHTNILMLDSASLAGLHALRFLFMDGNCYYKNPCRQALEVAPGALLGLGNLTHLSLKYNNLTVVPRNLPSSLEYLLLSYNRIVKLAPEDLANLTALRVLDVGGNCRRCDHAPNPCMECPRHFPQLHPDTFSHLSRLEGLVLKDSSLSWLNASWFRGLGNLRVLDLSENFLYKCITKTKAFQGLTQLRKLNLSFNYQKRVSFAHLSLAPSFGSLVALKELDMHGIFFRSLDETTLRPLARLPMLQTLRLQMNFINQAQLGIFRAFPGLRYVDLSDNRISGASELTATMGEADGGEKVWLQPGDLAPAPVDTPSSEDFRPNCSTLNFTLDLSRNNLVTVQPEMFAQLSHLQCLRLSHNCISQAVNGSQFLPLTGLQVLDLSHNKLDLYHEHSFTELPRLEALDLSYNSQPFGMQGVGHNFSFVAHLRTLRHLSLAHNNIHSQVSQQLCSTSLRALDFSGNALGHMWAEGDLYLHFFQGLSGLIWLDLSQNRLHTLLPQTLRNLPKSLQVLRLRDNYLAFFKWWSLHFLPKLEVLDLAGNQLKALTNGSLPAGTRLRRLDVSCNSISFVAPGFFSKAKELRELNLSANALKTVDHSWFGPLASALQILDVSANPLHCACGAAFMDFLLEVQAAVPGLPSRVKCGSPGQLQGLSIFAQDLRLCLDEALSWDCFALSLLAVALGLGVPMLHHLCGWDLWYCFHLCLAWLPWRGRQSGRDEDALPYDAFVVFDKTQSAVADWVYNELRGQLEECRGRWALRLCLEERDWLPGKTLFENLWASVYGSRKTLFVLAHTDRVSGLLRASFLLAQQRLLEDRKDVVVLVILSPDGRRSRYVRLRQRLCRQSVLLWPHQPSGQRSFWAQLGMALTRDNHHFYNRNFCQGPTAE
# Procedure, shortened: as §1
# inflammasomes = assay: IL-1β secretion induced by inflammasome activators; format: cell-based; details: 5 μM compound; MSU, poly(dA:dT), LPS plus ATP, S. typhimurium
# Procedure, shortened: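 RAW264.7 macrophages were treated with 5 μM test compound, with LPS pre-treatment to induce pro-IL-1β synthesis. Supernatants were taken at 2 h (Salmonella) or 4 h (others). IL-1β by ELISA. Mean ± SD, n=3.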
# NOD2, sequence (Q9HC29 whole entry): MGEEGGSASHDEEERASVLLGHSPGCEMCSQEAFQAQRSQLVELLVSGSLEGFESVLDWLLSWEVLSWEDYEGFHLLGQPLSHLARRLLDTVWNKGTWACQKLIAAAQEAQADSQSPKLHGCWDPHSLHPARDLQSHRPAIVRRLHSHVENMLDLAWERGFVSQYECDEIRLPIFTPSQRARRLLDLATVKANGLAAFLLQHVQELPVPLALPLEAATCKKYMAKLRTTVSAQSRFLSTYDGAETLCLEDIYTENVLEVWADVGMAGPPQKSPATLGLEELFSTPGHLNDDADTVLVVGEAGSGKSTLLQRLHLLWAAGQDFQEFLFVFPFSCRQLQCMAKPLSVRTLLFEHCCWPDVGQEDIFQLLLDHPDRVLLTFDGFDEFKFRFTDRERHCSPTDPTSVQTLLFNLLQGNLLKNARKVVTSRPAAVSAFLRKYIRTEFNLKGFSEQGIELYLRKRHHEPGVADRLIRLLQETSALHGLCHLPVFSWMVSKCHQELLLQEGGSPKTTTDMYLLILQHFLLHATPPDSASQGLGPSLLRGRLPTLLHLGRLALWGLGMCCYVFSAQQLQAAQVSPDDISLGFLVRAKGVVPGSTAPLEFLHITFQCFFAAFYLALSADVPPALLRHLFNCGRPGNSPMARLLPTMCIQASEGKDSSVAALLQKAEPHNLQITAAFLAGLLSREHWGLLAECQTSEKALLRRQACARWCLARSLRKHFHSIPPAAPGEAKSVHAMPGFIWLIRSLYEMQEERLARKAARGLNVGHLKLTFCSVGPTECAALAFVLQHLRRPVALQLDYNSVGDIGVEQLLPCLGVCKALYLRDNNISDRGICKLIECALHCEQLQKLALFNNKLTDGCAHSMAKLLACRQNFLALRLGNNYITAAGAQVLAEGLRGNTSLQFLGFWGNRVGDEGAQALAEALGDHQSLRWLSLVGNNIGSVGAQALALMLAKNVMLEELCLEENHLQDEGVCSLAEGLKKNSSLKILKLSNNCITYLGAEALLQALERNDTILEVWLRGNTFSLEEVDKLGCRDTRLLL
smiles,measurement,setting,value
Cc1ccc(S(=O)(=O)n2c(N)nc3ccccc32)cc1 [CID-1088438],binding of His6-tagged control proteins Bcl-XL and Bid to Ni/NTA,Bcl-XL and Bid,without affecting
same,NOD2 compartmentalization,NOD2,No changes
same,"site of action in NOD1 signaling (NOD1, RIP2, XIAP transfection)","NOD1 signaling; 10 μM compound, 24 hrs",targets NOD1 signaling upstream of RIP2
same,"impact in cells over-expressing IKKγ/NEMO, MYD88, FLIP, CARD6, APAF1 or NLRC4",NOD1 signaling; data not shown,No significant impact
same,Cell viability,[1],not affected
same,ISRE-driven reporter gene activity induced by other interferon response stimuli,"RIG-I/MDA-5, IRF3",no inhibition
same,NF-κB-inducible SEAP activity induced by TLR agonists,"TLR1, 2, 4, 5, 6 and 8",No inhibitory effects
same,non-canonical NF-κB activation induced by BAFF,[2],not inhibited
same,γ-tri-DAP-induced expression of IκBα at the mRNA level,IκBα,inhibited
same,Akt survival pathway,[3],without affecting
same,γ-tri-DAP-dependent activation of MAPK (p38 phosphorylation),[3],inhibits
same,γ-tri-DAP-dependent activation of NF-κB (IκBα phosphorylation and degradation),[3],inhibits
same,NF-κB activity induced by TLR9 ligand CpG DNA,TLR9,did not inhibit
same,IL-1β secretion induced by various inflammasome activators,inflammasomes,did not inhibit
